Measurements reported in ChEMBL document CHEMBL1141603, “2-aryloxy-4-alkylaminopyridines: discovery of novel corticotropin-releasing factor 1 antagonists” (J Med Chem, 2008).
In brackets after ≈: the same amount, converted by molar mass. Activity calls are given as the source filed them. The calls are words filed in the database; no cut-off is given here.

How the values were obtained:
[1] = Dissociation constant, pKa of the compound; assay type: physicochemical
[2] = molecular target: T1, Corticotropin-releasing factor receptor 1 (Rattus norvegicus, UniProt P35353); assay: Displacement of [125I]oCRF from rat CRF1 after 2 hrs by Betaplate scintillation counter
T1 sequence (P35353 whole entry): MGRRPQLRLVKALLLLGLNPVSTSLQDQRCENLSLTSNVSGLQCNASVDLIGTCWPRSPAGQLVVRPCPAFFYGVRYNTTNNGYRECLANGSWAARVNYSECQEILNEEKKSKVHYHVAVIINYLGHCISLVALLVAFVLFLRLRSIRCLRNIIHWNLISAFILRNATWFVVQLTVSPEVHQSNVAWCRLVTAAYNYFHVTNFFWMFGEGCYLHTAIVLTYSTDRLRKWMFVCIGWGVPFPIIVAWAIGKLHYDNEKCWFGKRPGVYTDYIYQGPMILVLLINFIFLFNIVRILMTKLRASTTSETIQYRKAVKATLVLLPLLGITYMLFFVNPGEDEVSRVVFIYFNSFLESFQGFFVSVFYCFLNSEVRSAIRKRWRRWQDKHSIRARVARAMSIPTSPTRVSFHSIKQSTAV

Rattus norvegicus [3] = assay: Ex vivo displacement of [125I]oCRF from CRF1 receptor in Sprague-Dawley rat pituitary at 3.2 mg/kg, po after 2 hrs by Betaplate scintillation counter; assay type: functional
Summary of the method: (§1)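 Male Sprague–Dawley rats (200–300 g) dosed orally 3.2 mg/kg; killed usually 1 h later, brain and pituitary frozen. Tissue at 25 mg wet wt/mL in PIPES pH 7.0 buffer with MgCl2, EGTA, bacitracin, aprotinin, incubated with 40 pM 125I-oCRF 2 h at room temperature; nonspecific with 1 µM rat/human CRF. Pellets centrifuged, rinsed, filtered, scintillation counted.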

Rattus norvegicus [4] = assay: Ex vivo displacement of [125I]oCRF from CRF1 receptor in Sprague-Dawley rat brain cortex at 3.2 mg/kg, po after 2 hrs by Betaplate scintillation counter; assay type: functional; summary of the method: as §1
[5] = Metabolic stability in human liver microsomes assessed as half life; assay type: ADME, Microsome
[6] = Intrinsic clearance in human liver microsomes; assay type: ADME, Microsome
[7] = Clearance in Beagle dog at 1.0 mg/kg, iv; assay type: ADME, organism-based, Canis lupus familiaris; parameters: dose 1 mg/kg, route intravenous; settings: in vivo
Summary of the method: (§2)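 Four beagles (2 male, 2 female, 8–15 kg), 1.0 mg/kg into cephalic vein; fasted ~21 h predose, fed ~3.5 h postdose. Serum sampled from jugular at 0.083–24 h, assayed by GC-MS (LLOQ 1.0 ng/mL). Noncompartmental: linear trapezoid AUC/AUMC, kel from log-linear terminal slope, t1/2 = 0.693/kel, CL = dose/AUC, VDss = CL·AUMC/AUC, VDγ = CL/kel.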

[8] = molecular target: T1, Corticotropin-releasing factor receptor 1; assay: Antagonist activity at CRF1 receptor in rat cortical membrane assessed as oCRF-stimulated adenylate cyclase activity after 15 mins by liquid scintillation; assay type: functional, cell membranes; settings: read-out: Ki app
Rattus norvegicus [9] = assay: Inhibition of fear-potentiated startle response in Sprague-Dawley rat at 10 mg/kg, po; assay type: functional, organism-based; parameters: dose 10 mg/kg
[10] = Tmax in fed Beagle dog at 1.0 mg/kg, po; assay type: ADME, organism-based, Canis lupus familiaris; parameters: dose 1 mg/kg, route oral; settings: in vivo
Summary of the method: (§3)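 Beagles fed one can of wet dog food 1 h before gavage of drug suspended in 0.1% methyl cellulose pH 2. Serum from jugular venipuncture at 0.25–24 h postdose, GC-MS analysis (LLOQ 1.0 ng/mL). Bioavailability = dose-normalized oral AUC(0–∞) over i.v. AUC(0–∞).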

Rattus norvegicus [11] = organism: Rattus norvegicus; assay: Inhibition of CRF-induced […] of HPA axis in Sprague-Dawley rat assessed as increase in ACTH levels by radioimmunoassay; assay type: functional; settings: read-out: MED
Summary of the method: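 Oral pretreatment in rats, N = 10 per group, then i.v. CRF 4 µg/kg; plasma ACTH measured. Minimum effective dose versus CRF alone by one-way ANOVA with Dunnett's post hoc test, p < 0.05.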

[12] = Solubility at pH 2.4; assay type: physicochemical; settings: buffer
[13] = Oral bioavailability in fasted Beagle dog at 1.0 mg/kg; assay type: ADME, organism-based, Canis lupus familiaris; settings: in vivo
Summary of the method: (§4)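 Fasted beagles (fasted ~21 h, food ~3.5 h postdose) gavaged with drug suspended in 0.1% methyl cellulose pH 2. Jugular serum taken 0.25–24 h, GC-MS quantitation (LLOQ 1.0 ng/mL). Cmax and Tmax from observed profiles; F = (dose i.v.·AUC p.o.)/(dose p.o.·AUC i.v.), AUC by linear trapezoid with log-linear extrapolation.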

[14] = Tmax in fasted Beagle dog at 1.0 mg/kg, po; assay type: ADME, organism-based, Canis lupus familiaris; parameters: dose 1 mg/kg, route oral; settings: in vivo; summary of the method: as §4
Rattus norvegicus [15] = assay: Inhibition of fear-potentiated startle response in Sprague-Dawley rat at 0.32 to 3.2 mg/kg, po; assay type: functional; parameters: scale not given: the % may be the effect or the level left; settings: dose mg/kg 0.32-3.2
Rattus norvegicus [16] = assay: Inhibition of CRF-induced startle response in Sprague-Dawley rat at 17.8 mg/kg, po; assay type: functional, organism-based; parameters: dose 17.8 mg/kg
Summary of the method: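 CRF 1 µg given icv to rats to enhance acoustic startle; compound dosed p.o. beforehand, with baseline startle also recorded.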

[17] = molecular target: T2, Corticotropin-releasing factor receptor 1 (Homo sapiens, UniProt P34998); assay: Antagonist activity at human CRF1 receptor assessed as oCRF-stimulated adenylate cyclase activity after 15 mins by liquid scintillation counting; assay type: functional; settings: read-out: Ki app
T2 sequence (P34998 whole entry): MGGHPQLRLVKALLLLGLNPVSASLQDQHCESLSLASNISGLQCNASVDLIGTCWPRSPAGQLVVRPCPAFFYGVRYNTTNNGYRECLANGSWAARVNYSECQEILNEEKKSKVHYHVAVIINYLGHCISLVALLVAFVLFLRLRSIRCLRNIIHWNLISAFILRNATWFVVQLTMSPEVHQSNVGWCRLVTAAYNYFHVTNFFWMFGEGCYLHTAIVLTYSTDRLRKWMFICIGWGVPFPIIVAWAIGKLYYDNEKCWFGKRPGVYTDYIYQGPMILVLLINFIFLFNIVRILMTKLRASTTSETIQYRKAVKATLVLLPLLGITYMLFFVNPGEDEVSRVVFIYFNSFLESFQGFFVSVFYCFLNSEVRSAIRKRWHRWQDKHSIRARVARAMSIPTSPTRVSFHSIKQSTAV

[18] = Volume of distribution at terminal elimination phase in Beagle dog at 1.0 mg/kg, iv; assay type: ADME, organism-based, Canis lupus familiaris; parameters: dose 1 mg/kg, route intravenous; settings: in vivo; summary of the method: as §2
[19] = Oral bioavailability in fed Beagle dog at 1.0 mg/kg; assay type: ADME, organism-based, Canis lupus familiaris; settings: in vivo; summary of the method: as §3
[20] = Cmax in fasted Beagle dog at 1.0 mg/kg, po; assay type: ADME, organism-based, Canis lupus familiaris; parameters: dose 1 mg/kg, route oral; settings: in vivo; summary of the method: as §4
[21] = Volume of distribution at steady state in Beagle dog at 1.0 mg/kg, iv; assay type: ADME, organism-based, Canis lupus familiaris; parameters: dose 1 mg/kg, route intravenous; settings: in vivo, read-out: Vdss; summary of the method: as §2
[22] = Solubility at pH 7; assay type: physicochemical; settings: buffer
[23] = Half life at terminal elimination phase in Beagle dog at 1.0 mg/kg, iv; assay type: ADME, organism-based, Canis lupus familiaris; parameters: dose 1 mg/kg, route intravenous; settings: in vivo; summary of the method: as §2
[24] = molecular target: T3, Corticotropin-releasing factor receptor 2 (Homo sapiens, UniProt Q13324); assay: Binding affinity for human CRF2 receptor; settings: read-out: Ki app
T3 sequence (Q13324 whole entry): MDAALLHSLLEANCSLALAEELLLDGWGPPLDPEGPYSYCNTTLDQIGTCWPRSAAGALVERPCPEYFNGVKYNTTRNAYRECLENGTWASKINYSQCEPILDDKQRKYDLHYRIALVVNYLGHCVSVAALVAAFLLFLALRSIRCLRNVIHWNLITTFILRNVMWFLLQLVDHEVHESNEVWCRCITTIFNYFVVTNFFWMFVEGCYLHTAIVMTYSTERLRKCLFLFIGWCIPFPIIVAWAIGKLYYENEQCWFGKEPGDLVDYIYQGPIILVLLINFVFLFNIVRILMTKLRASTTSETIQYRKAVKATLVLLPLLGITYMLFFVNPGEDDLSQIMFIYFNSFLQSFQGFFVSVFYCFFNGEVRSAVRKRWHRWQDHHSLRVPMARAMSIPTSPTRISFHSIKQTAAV

[25] = Cmax in fed Beagle dog at 1.0 mg/kg, po; assay type: ADME, organism-based, Canis lupus familiaris; parameters: dose 1 mg/kg, route oral; settings: in vivo; summary of the method: as §3
Rattus norvegicus [26] = assay: Inhibition of CRF-induced exitation of locus coerulus neurons in iv dosed Sprague-Dawley rat; assay type: functional; settings: read-out: ID50 (the source's name)

`CCC(CC)Nc1cc(C)nc(Nc2c(C)cc(C)cc2C)c1C` showed a pKa [1] of 9.3 and an IC50 [2] of 750 nM.

For `CCC(CC)Nc1cc(C)nc(Oc2c(C)cc(Cl)cc2C)c1C`, the IC50 [2] was 7.2 nM, the inhibition in vivo at 3.2 mg/kg (Rattus norvegicus [3]) was 72% and the inhibition in vivo at 3.2 mg/kg (Rattus norvegicus [4]) was 79%. The half-life [5] was 0.5 h.

With `CC[C@@H](CO)Nc1cc(C)nc(Oc2c(C)cc(Cl)cc2C)c1C(=O)OC` the IC50 [2] was 6.4 nM, the microsomal CLint [6] was 47 µL/min/mg and the inhibition in vivo at 3.2 mg/kg (Rattus norvegicus [3]) was 86%. For the same compound, the inhibition in vivo at 3.2 mg/kg (Rattus norvegicus [4]) was 111%.

`CCC(CC)Oc1cc(C)nc(Nc2c(C)cc(C)cc2C)c1C` showed an IC50 [2] of 3.7 nM.

For `CCC(CC)Nc1cc(C)nc(Oc2c(C)cc(C)cc2C)c1C`, the clearance [7] was 1.02 L/h/kg, the Ki [8] was 12 nM and the Activity (Rattus norvegicus [9]) was “Active”. It also gave a pKa [1] of 6.9, a Tmax [10] of 2 h and a minimal effective dose (Rattus norvegicus [11]) of 10 mg/kg. The solubility [12] was 5.4 mg/mL (≈ 16.5 mM), the bioavailability [13] was 22% and the Tmax [14] was 1.8 h. The Activity (Rattus norvegicus [15]) was 62%, the Activity (Rattus norvegicus [16]) was “Active” and the Ki [17] was 12 nM. The Vd [18] was 12 L/kg, the bioavailability [19] was 64% and the Cmax [20] was 0.0462 µg/mL. The Vd [21] was 5.3 L/kg, the IC50 [2] was 5.1 nM and the solubility [22] was 0.0001 mg/mL (≈ 0.000306 mM). For the same compound, the half-life [23] was 8.8 h, the Ki [24] was greater than 10000 nM and the inhibition in vivo at 3.2 mg/kg (Rattus norvegicus [3]) was 49%. The Cmax [25] was 0.131 µg/mL, the inhibition in vivo at 3.2 mg/kg (Rattus norvegicus [4]) was 81% and the half-life [5] was 0.633 h. For the same compound, the ED50 (Rattus norvegicus [26]) was less than 0.01 mg/kg.
